The nature of data set [1]: Antiproliferative activity against human NCI/ADR-RES cells after 48 hrs by SRB assay. It is filed as functional. A digest of the protocol:
(§1)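 Cells grown in RPMI 1640 with 5% FBS, with penicillin/streptomycin in experimental cultures. Exposed in triplicate to 0.25, 2.5, 25 and 250 µg/mL in DMSO/RPMI for 48 h at 37 °C under 5% CO2. Plates were TCA-fixed before (T0) and after treatment, then stained with sulforhodamine B and read at 540 nm. GI50 was obtained by non-linear regression against untreated growth. Doxorubicin served as positive control.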
In general terms: Sulforhodamine B stains cellular protein and so reports cell mass.

Data set [2] relates to Human alphaherpesvirus 1. As to the kind of experiment: Antiviral activity against Herpes simplex type I KOS. It is filed as functional. As to conditions: Human alphaherpesvirus 1, KOS.
Data set [3] is described as follows: Antiproliferative activity against human NCI-H460 cells after 48 hrs by SRB assay. Conditions: NCI-H460, 48 h. It is filed as functional. A digest of the protocol:
as §1

Data set [4] is described as follows: Selectivity index, ratio of CC50 for Herpes simplex type I KOS infected African green monkey Vero cells to EC50 for Herpes simplex virus type 1 KOS. It is filed as toxicity, cell-based. As to conditions: Herpes simplex virus type 1 KOS infected Vero cells, read-out: Ratio CC50/EC50. A digest of the protocol:
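SI calculated as CC50/EC50. CC50 is the 50% cytotoxic concentration on Vero cells by sulforhodamine B, tested in triplicate from 0.1 to 1000 µg/mL. EC50 is the concentration protecting 50% of cells against HSV-1, with acyclovir as HSV-1 standard and drug-free cells as control.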

Data set [5] in a line: Antiproliferative activity against human OVCAR3 cells after 48 hrs by SRB assay. Conditions: OVCAR-3, 48 h. It is filed as functional. The method in brief: as §1
The nature of data set [6]: Antiproliferative activity against human HT-29 cells after 48 hrs by SRB assay. It is filed as functional. As to conditions: HT-29, 48 h. A digest of the protocol: as §1
Data set [7] can be described thus: Antiproliferative activity against human U251 cells after 48 hrs by SRB assay. It is filed as functional. Conditions: U-251, 48 h. A digest of the protocol: as §1
Data set [8] can be described thus: Antiproliferative activity against human MCF7 cells after 48 hrs by SRB assay. As to conditions: MCF7, 48 h. It is filed as functional. A digest of the protocol:
as §1

Data set [9] can be described thus: Antiproliferative activity against human 786-0 cells after 48 hrs by SRB assay. As to conditions: 786-0, 48 h. It is filed as functional. A digest of the protocol:
as §1

The nature of data set [10]: Cytotoxicity against African green monkey Vero cells after 48 hrs by SRB assay. It is filed as toxicity, cell-based. Conditions: chlorocebus sabaeus. The method in brief: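 Vero (ATCC CCL81) cells grown in DMEM with 10% FBS and gentamicin at 37°C, 5% CO2. Cells exposed in triplicate to 1000, 500, 100, 10, 1 and 0.1 µg/mL, with untreated cells as control. Viability read by sulforhodamine B colorimetry. CC50 is the concentration giving 50% cytotoxicity.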

From ChEMBL document CHEMBL3877292, “Synthesis and evaluation of novel hybrids β-carboline-4-thiazolidinones as potential antitumor and antiviral agents” (Eur J Med Chem, 2016) come the findings set out here.

Some results are limits rather than exact numbers.

What is called GI50 is the concentration at which growth is held to half of that of the control. Broadly, the EC50 is the concentration needed to bring the measured effect to its halfway point. The term CC50 denotes the concentration at which the toxic effect on the cells reaches its halfway point. In the case of `O=C(NN1C(=O)CSC1c1ccccc1)c1cc2c([nH]c3ccccc32)c(-c2cccc([N+](=O)[O-])c2)n1` (stereo unspecified), the GI50 in [1] is greater than 100 µM; in data set [3] it was greater than 100 µM; in data set [5], 1.25 µM; in [6] it was greater than 100 µM; in [7] it was greater than 100 µM; in data set [8], greater than 100 µM. The GI50 in data set [9] is greater than 100 µM. Further, the EC50 in data set [2] stood at 2.02 µM. In [4], the selectivity ratio was found to be 534. This compound yielded a CC50 at 48 h in data set [10] of 1080 µM.

Regarding `O=C1CS/C(=N\NC(=O)c2cc3c([nH]c4ccccc43)c(-c3ccccc3)n2)N1`, the GI50 came out at 28.1 µM in data set [1]; 18.2 µM in data set [3]; 9.88 µM in [5]; 19.5 µM in data set [6]; 15.8 µM in data set [7]; 11.4 µM in data set [8]. Further, the GI50 in [9] turned out to be 16.3 µM. It took 102 µM to reach a half-maximal effect in [2] (EC50). Also, the selectivity ratio in [4] worked out at 24.4. The same compound returned a CC50 at 48 h in [10] of 2490 µM.

Consider `CCN1C(=O)CS/C1=N\NC(=O)c1cc2c([nH]c3ccccc32)c(-c2ccccc2F)n1`, for which the GI50 in data set [1], in data set [3], in data set [5], in data set [6], in [7] and in data set [8] was greater than 100 µM each time. The compound also yielded a GI50 in [9] greater than 100 µM. This compound came in with an EC50 in [2] greater than 100 µM. The compound further gave a CC50 at 48 h in [10] of 2980 µM.

On to `CN(C)c1ccc(-c2nc(C(=O)NN3C(=O)CSC3c3ccccc3)cc3c2[nH]c2ccccc23)cc1` (stereo unspecified), for which the GI50 is 64.5 µM in data set [1]; greater than 100 µM in [3]; greater than 100 µM in [5]; greater than 100 µM in data set [6]; 64.5 µM in data set [7]; greater than 100 µM in [8]. The same compound showed a GI50 in data set [9] greater than 100 µM. For the same compound, the midpoint of the response in data set [2], the EC50, lay at 0.8 µM. For the same compound, in [4], the selectivity ratio came to 592. For the same compound, the CC50 at 48 h in [10] amounted to 467 µM.

For `CCN1C(=O)CS/C1=N\NC(=O)c1cc2c([nH]c3ccccc32)c(-c2ccc(OC)cc2)n1`, the 50% growth inhibitory concentration (GI50) in data set [1] was 12.2 µM; in data set [3], 8.56 µM; in data set [5], 6.52 µM; in data set [6], 9.62 µM; in data set [7], 1.95 µM; in data set [8] it was 6.52 µM. This compound registered an EC50 in data set [2] of 26.6 µM. For the same compound, the selectivity ratio in [4] amounted to 65.2. The compound further gave a CC50 at 48 h in data set [10] of 1730 µM.

`CCN1C(=O)CS/C1=N\NC(=O)c1cc2c([nH]c3ccccc32)c(-c2ccccc2)n1`: the GI50 was 8.89 µM in data set [1]; greater than 100 µM in data set [3]; greater than 100 µM in data set [5]; greater than 100 µM in [6]; 0.46 µM in data set [7]; 17.2 µM in [8].

On to `CCN1C(=O)CS/C1=N\NC(=O)c1cc2c([nH]c3ccccc32)c(-c2ccc(N(C)C)cc2)n1`, for which the GI50 is 2.6 µM in data set [1]; 59 µM in data set [3]; 2.42 µM in [5]; 65.7 µM in data set [6]; 63.3 µM in [7]; 54.9 µM in [8]. The compound also showed a GI50 in data set [9] of 6.61 µM. This compound also showed an EC50 in [2] of 6.78 µM. The selectivity ratio in data set [4] was 243. Moreover, the CC50 at 48 h in [10] came out at 1650 µM.

Regarding `CCN1C(=O)CS/C1=N\NC(=O)c1cc2c([nH]c3ccccc32)c(-c2cccc([N+](=O)[O-])c2)n1`, the GI50 was 3.27 µM in data set [1]; greater than 100 µM in data set [3]; greater than 100 µM in data set [5]; greater than 100 µM in data set [6]; greater than 100 µM in [7]; greater than 100 µM in data set [8]. The compound also showed a GI50 in data set [9] greater than 100 µM. This compound also gave an EC50 in [2] of 86.5 µM. The selectivity ratio in data set [4] was determined as 20.7. Moreover, the CC50 at 48 h in [10] came to 1790 µM.

Consider `O=C1CS/C(=N\NC(=O)c2cc3c([nH]c4ccccc43)c(-c3ccccc3F)n2)N1`, for which the GI50 in [1] was found to be 66.4 µM; in data set [3], 21.1 µM; in [5], 12.3 µM; in [6] it was 32.4 µM; in data set [7], 9.57 µM; in data set [8], 11.9 µM. In data set [9], this compound displayed a GI50 of 20.3 µM. Besides, a half-maximal response in data set [2] (EC50) required 19.6 µM. For the same compound, the selectivity ratio in [4] was 54.9. In data set [10], the CC50 at 48 h is 1070 µM.

Turning to `COc1ccc(-c2nc(C(=O)N/N=C3/NC(=O)CS3)cc3c2[nH]c2ccccc23)cc1`, the GI50 in [1] was greater than 100 µM; in data set [3], 7.15 µM; in data set [5], 1.12 µM; in data set [6], 16.5 µM; in data set [8], 0.49 µM; in [9] it was 9.98 µM.

As for `O=C(N/N=C1\SCC(=O)N1c1ccccc1)c1cc2c([nH]c3ccccc32)c(-c2ccccc2)n1`, the GI50 in [1] is 3.13 µM; in data set [3], 37.2 µM; in data set [5], 17.5 µM; in data set [6] it was greater than 100 µM; in data set [7], 17.5 µM; in data set [8], 28 µM. In [9], this compound registered a 50% growth inhibitory concentration (GI50) of 13.6 µM. In [2], this compound had an EC50 of 78.9 µM. Further, in data set [4], the selectivity ratio amounted to 18.8. Besides, half-maximal cytotoxicity in data set [10] (CC50 at 48 h) was put at 1480 µM.

Regarding `O=C(N/N=C1\SCC(=O)N1c1ccccc1)c1cc2c([nH]c3ccccc32)c(-c2ccccc2F)n1`, the GI50 in data set [1], in data set [3], in [5], in data set [6], in data set [7] and in data set [8] was greater than 100 µM each time. Besides, the GI50 in data set [9] is greater than 100 µM. The compound further yielded an EC50 in data set [2] greater than 100 µM. For the same compound, the CC50 at 48 h in [10] was found to be 339 µM.

Take `O=C(N/N=C1\SCC(=O)N1c1ccccc1)c1cc2c([nH]c3ccccc32)c(-c2cccc([N+](=O)[O-])c2)n1`: the GI50 in data set [1] was found to be 0.19 µM; in [3] it was 3.91 µM; in data set [5], 0.83 µM; in [6], 2.28 µM; in [7] it was 1.59 µM; in data set [8], 2.36 µM. Besides, in [9], the GI50 turned out to be 1.53 µM. In addition, it took 17.2 µM to reach a half-maximal effect in data set [2] (EC50). The selectivity ratio in data set [4] came to 67.8. Further, half-maximal cytotoxicity in data set [10] (CC50 at 48 h) was put at 1170 µM.

For `O=C1CS/C(=N\NC(=O)c2cc3c([nH]c4ccccc43)c(-c3ccccc3Cl)n2)N1`, the GI50 in data set [1] was greater than 100 µM; in data set [3], 3.85 µM; in [5], 0.01 µM; in data set [6], 10.8 µM; in [8] it was 1.42 µM; in data set [9], 6.1 µM. In [2], this compound gave an EC50 greater than 100 µM. The compound further yielded a CC50 at 48 h in data set [10] of 766 µM.

Regarding `CCN1C(=O)CS/C1=N\NC(=O)c1cc2c([nH]c3ccccc32)c(-c2ccccc2Cl)n1`, the GI50 came to 0.25 µM in data set [1]; 4.12 µM in [3]; 3.97 µM in [5]; 88.9 µM in [6]; 0.74 µM in data set [7]; 6.84 µM in data set [8]. In data set [2], the EC50 is greater than 100 µM. Moreover, the CC50 at 48 h in data set [10] came out at 1400 µM.

Consider `O=C1CS/C(=N\NC(=O)c2cc3c([nH]c4ccccc43)c(-c3cccc([N+](=O)[O-])c3)n2)N1`, for which the GI50 was 0.62 µM in [1]; greater than 100 µM in data set [3]; greater than 100 µM in data set [5]; greater than 100 µM in data set [6]; 40.1 µM in data set [8]; 16.1 µM in data set [9].
